Source: article PMC4220649 (Blood Cancer Journal, 2014)
Entries after “also recorded” stand apart in the source; their conditions may differ. Where two headings read alike, the source gives them in different places.

System: patients with relapsed/refractory lymphoma
Type: in vivo, human
Conditions: for Drug-related AE: Skin/SC tissue disorders / Drug-related grade ⩾3 AE: Skin/SC tissue disorders: MedDRA SOC
Summary of the method: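 Open-label phase 1 in patients with relapsed/refractory lymphoma after ⩾2 prior therapies. Dosing started at one patient per level with doubling from 0.125 to 1.0 mg/m2, then followed a 3+3 schema up to 3.11 mg/m2. DLTs were assessed in cycle 1, and AEs were graded by NCI-CTCAE v3.0.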

CC(C)C[C@H](NC(=O)CNC(=O)c1cc(Cl)ccc1Cl)B(O)O [ixazomib]
DLTs in cycle 1 (1.76 mg/m^2 cohort): one grade 4 neutropenia | DLTs in cycle 1 (2.34 mg/m^2 cohort): DLTs occurred in one of six DLT-evaluable patients | DLTs in cycle 1 (3.11 mg/m^2 cohort): two DLTs occurred in four DLT-evaluable patients | Patients who reported DLTs (DLT-evaluable population, 28 patients): Four | MTD (maximum tolerated dose) (IV, days 1, 8 and 15 of 28-day cycles): 2.34 mg/m^2 | Drug-related AE: Skin/SC tissue disorders (all doses, Total (n=30)): 8 (27) n (%) | Drug-related grade ⩾3 AE: Skin/SC tissue disorders (all doses, Total (n=30)): 2 (7) n (%) | Drug-related AE: Skin/SC tissue disorders (dose 1.4 mg/m^2 (n=4)): 1 n | Drug-related grade ⩾3 AE: Skin/SC tissue disorders (dose 1.4 mg/m^2 (n=4)): 0 n | Drug-related AE: Skin/SC tissue disorders (dose 1.76 mg/m^2 (n=7)): 2 n | Drug-related grade ⩾3 AE: Skin/SC tissue disorders (dose 1.76 mg/m^2 (n=7)): 0 n | Drug-related AE: Skin/SC tissue disorders (dose 2.34 mg/m^2 (n=10)): 4 n | Drug-related grade ⩾3 AE: Skin/SC tissue disorders (dose 2.34 mg/m^2 (n=10)): 1 n | Drug-related AE: Skin/SC tissue disorders (dose 3.11 mg/m^2 (n=5)): 0 n | Drug-related grade ⩾3 AE: Skin/SC tissue disorders (dose 3.11 mg/m^2 (n=5)): 0 n | Drug-related AE: Skin/SC tissue disorders (dose 0.125–1.0 mg/m^2 (n=4)): 1 n | Drug-related grade ⩾3 AE: Skin/SC tissue disorders (dose 0.125–1.0 mg/m^2 (n=4)): 1 n | Patients with grade ⩾3 neutropenia who required growth factor support (all doses): 2/6 | Patients with grade ⩾3 thrombocytopenia who required platelet transfusions (all doses): 0/4 | Drug-related AE: Abdominal pain (all doses, Total (n=30)): 5 (17) n (%) | Drug-related AE: Any AE (all doses, Total (n=30)): 30 (100) n (%) | Drug-related AE: Arthralgia (all doses, Total (n=30)): 3 (10) n (%) | Drug-related AE: Chills (all doses, Total (n=30)): 4 (13) n (%) | Drug-related AE: Constipation (all doses, Total (n=30)): 3 (10) n (%) | Drug-related AE: Cough (all doses, Total (n=30)): 4 (13) n (%) | Drug-related AE: Decreased appetite (all doses, Total (n=30)): 6 (20) n (%) | Drug-related AE: Decreased platelet count (all doses, Total (n=30)): 3 (10) n (%) | Drug-related AE: Diarrhea (all doses, Total (n=30)): 10 (33) n (%) | Drug-related AE: Dysgeusia (all doses, Total (n=30)): 4 (13) n (%) | Drug-related AE: Fatigue (all doses, Total (n=30)): 13 (43) n (%) | Drug-related AE: Headache (all doses, Total (n=30)): 6 (20) n (%) | Drug-related AE: Hypokalemia (all doses, Total (n=30)): 4 (13) n (%) | Drug-related AE: Lymphopenia (all doses, Total (n=30)): 4 (13) n (%) | Drug-related AE: Nausea (all doses, Total (n=30)): 8 (27) n (%) | Drug-related AE: Neutropenia (all doses, Total (n=30)): 6 (20) n (%) | Drug-related AE: Oral herpes (all doses, Total (n=30)): 4 (13) n (%) | Drug-related AE: Pain in extremity (all doses, Total (n=30)): 3 (10) n (%) | Drug-related AE: Paresthesia (all doses, Total (n=30)): 3 (10) n (%) | Drug-related AE: Peripheral edema (all doses, Total (n=30)): 4 (13) n (%) | Drug-related AE: Pyrexia (all doses, Total (n=30)): 5 (17) n (%) | Drug-related AE: Thrombocytopenia (all doses, Total (n=30)): 8 (27) n (%) | Drug-related AE: Vomiting (all doses, Total (n=30)): 8 (27) n (%) | Drug-related grade ⩾3 AE: Any grade ⩾3 AE (all doses, Total (n=30)): 14 (47) n (%) | Drug-related grade ⩾3 AE: Dehydration (all doses, Total (n=30)): 2 (7) n (%) | Drug-related grade ⩾3 AE: Diarrhea (all doses, Total (n=30)): 3 (10) n (%) | Drug-related grade ⩾3 AE: Lymphopenia (all doses, Total (n=30)): 2 (7) n (%) | Drug-related grade ⩾3 AE: Neutropenia (all doses, Total (n=30)): 6 (20) n (%) | Drug-related grade ⩾3 AE: Thrombocytopenia (all doses, Total (n=30)): 4 (13) n (%) | AEs of Skin and subcutaneous tissue disorders (MedDRA System Organ Class), patients (all doses, n=30): 27% | Drug-related AE: diarrhea, patients (all doses, n=30): 33% | Drug-related AE: fatigue, patients (all doses, n=30): 43% | Drug-related AE: nausea, patients (all doses, n=30): 27% | Drug-related AE: thrombocytopenia, patients (all doses, n=30): 27% | Drug-related AE: vomiting, patients (all doses, n=30): 27% | Drug-related grade ⩾3 AE: diarrhea, patients (all doses, n=30): 10% | Drug-related grade ⩾3 AE: neutropenia, patients (all doses, n=30): 20% | Drug-related grade ⩾3 AE: thrombocytopenia, patients (all doses, n=30): 13% | Drug-related rash, patients (all doses, n=30): 17% | Grade ⩾3 PN (all doses, n=30): no grade ⩾3 events were reported; also recorded: no patient had grade ⩾3 PN | Patients who experienced serious AEs (all doses, n=30): Eight | Patients with drug-related grade ⩾3 AEs (all doses, n=30): 47% | Discontinuation of ixazomib due to AEs (all doses, n=30, data cut-off 1 March 2013): 10% | Patients with grade ⩾3 AEs (all-cause, all doses, n=30): 73% | Drug-related AE: Abdominal pain (dose 1.4 mg/m^2 (n=4)): 0 n | Drug-related AE: Any AE (dose 1.4 mg/m^2 (n=4)): 4 n | Drug-related AE: Arthralgia (dose 1.4 mg/m^2 (n=4)): 0 n | Drug-related AE: Chills (dose 1.4 mg/m^2 (n=4)): 0 n | Drug-related AE: Constipation (dose 1.4 mg/m^2 (n=4)): 0 n | Drug-related AE: Cough (dose 1.4 mg/m^2 (n=4)): 0 n | Drug-related AE: Decreased appetite (dose 1.4 mg/m^2 (n=4)): 1 n | Drug-related AE: Decreased platelet count (dose 1.4 mg/m^2 (n=4)): 0 n | Drug-related AE: Diarrhea (dose 1.4 mg/m^2 (n=4)): 0 n | Drug-related AE: Dysgeusia (dose 1.4 mg/m^2 (n=4)): 1 n | Drug-related AE: Fatigue (dose 1.4 mg/m^2 (n=4)): 2 n | Drug-related AE: Headache (dose 1.4 mg/m^2 (n=4)): 0 n | Drug-related AE: Hypokalemia (dose 1.4 mg/m^2 (n=4)): 0 n | Drug-related AE: Lymphopenia (dose 1.4 mg/m^2 (n=4)): 1 n | Drug-related AE: Nausea (dose 1.4 mg/m^2 (n=4)): 1 n | Drug-related AE: Neutropenia (dose 1.4 mg/m^2 (n=4)): 1 n | Drug-related AE: Oral herpes (dose 1.4 mg/m^2 (n=4)): 1 n | Drug-related AE: Pain in extremity (dose 1.4 mg/m^2 (n=4)): 0 n | Drug-related AE: Paresthesia (dose 1.4 mg/m^2 (n=4)): 1 n | Drug-related AE: Peripheral edema (dose 1.4 mg/m^2 (n=4)): 0 n | Drug-related AE: Pyrexia (dose 1.4 mg/m^2 (n=4)): 0 n | Drug-related AE: Thrombocytopenia (dose 1.4 mg/m^2 (n=4)): 2 n | Drug-related AE: Vomiting (dose 1.4 mg/m^2 (n=4)): 0 n | Drug-related grade ⩾3 AE: Any grade ⩾3 AE (dose 1.4 mg/m^2 (n=4)): 3 n | Drug-related grade ⩾3 AE: Dehydration (dose 1.4 mg/m^2 (n=4)): 0 n | Drug-related grade ⩾3 AE: Diarrhea (dose 1.4 mg/m^2 (n=4)): 0 n | Drug-related grade ⩾3 AE: Lymphopenia (dose 1.4 mg/m^2 (n=4)): 0 n | Drug-related grade ⩾3 AE: Neutropenia (dose 1.4 mg/m^2 (n=4)): 1 n | Drug-related grade ⩾3 AE: Thrombocytopenia (dose 1.4 mg/m^2 (n=4)): 1 n | Drug-related AE: Abdominal pain (dose 1.76 mg/m^2 (n=7)): 1 n | Drug-related AE: Any AE (dose 1.76 mg/m^2 (n=7)): 7 n | Drug-related AE: Arthralgia (dose 1.76 mg/m^2 (n=7)): 0 n | Drug-related AE: Chills (dose 1.76 mg/m^2 (n=7)): 2 n | Drug-related AE: Constipation (dose 1.76 mg/m^2 (n=7)): 0 n | Drug-related AE: Cough (dose 1.76 mg/m^2 (n=7)): 2 n | Drug-related AE: Decreased appetite (dose 1.76 mg/m^2 (n=7)): 1 n | Drug-related AE: Decreased platelet count (dose 1.76 mg/m^2 (n=7)): 1 n | Drug-related AE: Diarrhea (dose 1.76 mg/m^2 (n=7)): 3 n | Drug-related AE: Dysgeusia (dose 1.76 mg/m^2 (n=7)): 2 n | Drug-related AE: Fatigue (dose 1.76 mg/m^2 (n=7)): 4 n | Drug-related AE: Headache (dose 1.76 mg/m^2 (n=7)): 2 n | Drug-related AE: Hypokalemia (dose 1.76 mg/m^2 (n=7)): 1 n | Drug-related AE: Lymphopenia (dose 1.76 mg/m^2 (n=7)): 0 n | Drug-related AE: Nausea (dose 1.76 mg/m^2 (n=7)): 3 n | Drug-related AE: Neutropenia (dose 1.76 mg/m^2 (n=7)): 1 n | Drug-related AE: Oral herpes (dose 1.76 mg/m^2 (n=7)): 1 n | Drug-related AE: Pain in extremity (dose 1.76 mg/m^2 (n=7)): 0 n
